In experiment [1] the test system is Rattus norvegicus. Nature of the experiment: In vivo galactitol activity by measuring its ability to inhibit galactitol accumulation in diaphragm at 6 mg/Kg/day. The format is functional. The method, boiled down: (§1)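 Rats (n = 6) fed 20% galactose for 4 days, with compound given in the diet at the stated mg/kg per day. Galactitol accumulation in lens, sciatic nerve or diaphragm is scored as percent inhibition versus the non-treated group, as means of 3–8 drug-treated tissue samples. Dunnett's multiple comparison test applies; NS means p > 0.05.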

For experiment [2], the system named is Mus musculus. The experiment is described as follows: Antihyperglycemic activity was determined by measuring percent decrease in plasma glucose at 1 mg/kg/day. Type of experiment: functional.
The test system of experiment [3] is Mus musculus. The experiment is described as follows: Antihyperglycemic activity was determined by measuring percent decrease in plasma glucose at 5 mg/kg/day. The format is functional.
Experiment [4] relates to Rattus norvegicus. The experiment is described as follows: In vivo galactitol inhibitory activity measured by its ability to inhibit galactitol accumulation in lens at 66 mg/Kg/day. Type of experiment: functional. The note with it: Lens of camera-type eye. The method, boiled down: (§2)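 Rats (n = 6) fed 20% galactose for 4 days, with compound given in the diet at the stated daily dose. Galactitol accumulation was measured in lens, sciatic nerve and diaphragm, and % inhibition was taken versus the nontreated group. Means are from three to eight drug-treated tissue samples. Dunnett's multiple comparison test was applied, with p > 0.05 reported as not significant.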

For experiment [5], the target named is Aldo-keto reductase family 1 member B1 (Bos taurus) (UniProt P16116). The experiment is described as follows: In vitro aldose reductase inhibitory activity measured by NADPH-dependent inhibition of glyceraldehyde reduction in a partially purified bovine lens preparation at 10E-6 M. The method, boiled down:
(§3)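 Aldose reductase partially purified from bovine lens. Inhibition of NADPH-dependent glyceraldehyde reduction is measured at the single stated concentration and reported as percent inhibition, the mean of two determinations.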

Experiment [6] relates to Rattus norvegicus. Nature of the experiment: In vivo galactitol inhibitory activity measured by its ability to inhibit galactitol accumulation in diaphragm at 73 mg/Kg/day. Type of experiment: functional. The method, boiled down:
as §1

In experiment [7] the test system is Rattus norvegicus. The experiment is described as follows: In vivo galactitol inhibitory activity measured by its ability to inhibit galactitol accumulation in sciatic nerve at 73 mg/Kg/day. The format is functional. An outline of the steps: as §2
Experiment [8] concerns the target Aldo-keto reductase family 1 member B1 (Bos taurus) (UniProt P16116). Nature of the experiment: In vitro aldose reductase inhibitory activity measured by NADPH-dependent inhibition of glyceraldehyde reduction in a partially purified bovine lens preparation at 10E-7 M. An outline of the steps:
as §3

Experiment [9] concerns Rattus norvegicus. Nature of the experiment: In vivo galactitol inhibitory activity measured by its ability to inhibit galactitol accumulation in lens at 52 mg/Kg/day. Type of experiment: functional. To be noted: Lens of camera-type eye. An outline of the steps: as §1
Experiment [10] relates to Rattus norvegicus. Nature of the experiment: In vivo galactitol inhibitory activity measured by its ability to inhibit galactitol accumulation in lens at 3 mg/Kg/day; NS=Not significant (% Inhibition). The format is functional, organism-based. The note with it: Lens of camera-type eye. An outline of the steps: as §1
In experiment [11] the test system is Rattus norvegicus. The experiment is described as follows: In vivo galactitol inhibitory activity measured by its ability to inhibit galactitol accumulation in diaphragm at 52 mg/Kg/day. The format is functional. An outline of the steps: as §1
Experiment [12] concerns Rattus norvegicus. Nature of the experiment: In vivo galactitol inhibitory activity measured by its ability to inhibit galactitol accumulation in sciatic nerve at 3 mg/Kg/day; NS=Not significant (% Inhibition). Type of experiment: functional, organism-based. The method, boiled down:
as §2

In experiment [13] the test system is Mus musculus. The experiment is described as follows: Antihyperglycemic activity measured as percent decrease in mice plasma glucose at 100 mg/Kg/day. Type of experiment: functional. The method, boiled down:
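Male db/db (C57BL/KsJ) mice, 4–6 per group, dosed at 100 mg/kg per day. Plasma glucose of the drug-treated group is expressed as percent decrease relative to a vehicle-treated control group. Values are mean ± SE, with p < 0.05 marked.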

The subject of experiment [14] is Rattus norvegicus. The experiment is described as follows: In vivo galactitol inhibitory activity measured by its ability to inhibit galactitol accumulation in sciatic nerve at 52 mg/Kg/day. Type of experiment: functional. An outline of the steps: as §2
Experiment [15] concerns Rattus norvegicus. The experiment is described as follows: In vivo galactitol inhibitory activity measured by its ability to inhibit galactitol accumulation in diaphragm at 3 mg/Kg/day. Type of experiment: functional. The method, boiled down: as §1
The subject of experiment [16] is Rattus norvegicus. The experiment is described as follows: In vivo galactitol inhibitory activity measured by its ability to inhibit galactitol accumulation in diaphragm at 10 mg/kg/day. Type of experiment: functional. An outline of the steps:
as §1

Experiment [17] concerns Rattus norvegicus. The experiment is described as follows: In vivo galactitol inhibitory activity measured by its ability to inhibit galactitol accumulation in sciatic nerve at 10 mg/kg/day. The format is functional. The method, boiled down: as §2
For experiment [18], the system named is Rattus norvegicus. The experiment is described as follows: In vivo galactitol inhibitory activity measured by its ability to inhibit galactitol accumulation in lens at 10 mg/Kg/day. To be noted: Lens of camera-type eye. The format is functional. The method, boiled down: as §1
Experiment [19] relates to Rattus norvegicus. Nature of the experiment: In vivo galactitol inhibitory activity measured by its ability to inhibit galactitol accumulation in lens at 4 mg/Kg/day. The format is functional. To be noted: Lens of camera-type eye. An outline of the steps: as §1
Experiment [20] has as its system Rattus norvegicus. The experiment is described as follows: In vivo galactitol inhibitory activity measured by its ability to inhibit galactitol accumulation in sciatic nerve at 4 mg/Kg/day. Type of experiment: functional. An outline of the steps: as §2
The test system of experiment [21] is Rattus norvegicus. Nature of the experiment: In vivo galactitol inhibitory activity measured by its ability to inhibit galactitol accumulation in diaphragm at 4 mg/Kg/day. Type of experiment: functional. An outline of the steps:
as §1

This passage reports inhibition in vivo, Decrease and inhibition results from ChEMBL document CHEMBL1126205, “Novel spirosuccinimides with incorporated isoindolone and benzisothiazole 1,1-dioxide moieties as aldose reductase inhibitors and antihyperglycemic agents” (1992).

Broadly, the inhibition in vivo is the percentage by which the read-out fell short of the control. Low readings indicate little suppression, high ones strong suppression. The inhibition is the drop in the measured response relative to a control, in per cent.

The source made the active and inactive calls. The calls are words filed in the database; no cut-off is given here. A value given as a limit tells only on which side of the number the result lay.

The compound `CN1C(=O)c2ccc(Cl)cc2C12CC(=O)NC2=O` (single isomer, unassigned; (-)) came in with an inhibition in vivo at 6 mg/kg/day in experiment [1] of 24%.
As to `Cc1oc(-c2ccccc2)nc1CCOc1ccc(CC2SC(=O)NC2=O)cc1` (stereo not given), the Decrease was 40% in [2] and 52% in experiment [3].
Compound `CCN1C(=O)c2ccccc2C12CC(=O)NC2=O` (stereo not given) came in with an inhibition in vivo at 66 mg/kg/day in experiment [4] of 25%. Further, the results for the inhibition in experiment [5] and in experiment [8] were 21% and 0%, respectively. Moreover, the inhibition in vivo at 73 mg/kg/day in experiment [6] came to 62%; in experiment [7] it was 47%.
For the compound `CN1C(=O)c2ccc(F)cc2C12CC(=O)NC2=O` (stereo not given), the inhibition in vivo at 52 mg/kg/day in experiment [9] came out at 26%; in experiment [11], 68%; in experiment [14], 71%. The inhibition entry in experiment [10] and in experiment [12] was “inactive” each time. Moreover, the Decrease in experiment [13] is given as less than 15%. The results for the inhibition in [5] and in experiment [8] were 74% and 29%, respectively. Besides, the inhibition in vivo at 3 mg/kg/day in experiment [15] worked out at 15%.
Take `O=C1CC2(C(=O)N1)C(=O)N1CCOc3cc(Cl)cc2c31` (stereo not given): the inhibition in [5] turned out to be 66%; in [8], 32%. In addition, the inhibition in vivo at 10 mg/kg/day is 88% in [16], 57% in experiment [17] and 20% in experiment [18].
Consider `O=C1NC(=O)[C@@]2(CCOc3ccc(F)cc32)N1` [SORBINIL], for which the inhibition in vivo at 4 mg/kg/day in experiment [19] is 20%; in experiment [20] it was 55%; in experiment [21], 69%.
